This is an account of results in ChEMBL document CHEMBL1142623, “Phytotoxic compounds from the new coprophilous fungus guanomyces polythrix” (J Nat Prod, 2000).

Active and inactive are the calls of the source. No cut-off for these calls is given here.

For experiment [1], the target named is Calmodulin (Bos taurus) (UniProt P62157). The experiment is described as follows: Binding affinity to bovine brain calmodulin at 0.033 ug/mL after 1.5 hrs by electrophoretic mobility assay in presence of calcium chloride. In outline: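 Bovine brain calmodulin (2 µg samples) pretreated with isolates at 0.033 µg/mL plus 1 mM CaCl2 for 1.5 h at 30 °C. Mobility then compared against untreated calmodulin on 15% polyacrylamide SDS-PAGE. A parallel condition used EGTA in place of Ca2+.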

The test system of the next experiment is Echinochloa crus-galli. Briefly: Phytotoxicity against Echinochloa crusgalli assessed as inhibition of radicle elongation. It is filed as functional, organism-based. In outline:
(§1)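 Seedling radicle growth assay at 28 °C. Pure compounds tested at 1, 10 and 100 µg mL-1, with 2,4-D as positive control. Results analysed by ANOVA (p < 0.05). IC50 calculated by Probit analysis from percent radicle growth inhibition.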

Experiment [2] addresses Calmodulin (Bos taurus) (UniProt P62157). The experiment is described as follows: Binding affinity to bovine brain calmodulin at 0.033 ug/mL after 1.5 hrs by electrophoretic mobility assay in presence of EGTA. In outline:
(§2)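 Commercial spinach or bovine brain calmodulin, 2-µg samples, pretreated with compound for 1.5 h at 30 °C in presence of 1 mM CaCl2 or EGTA, then run on 15% polyacrylamide SDS-PAGE gels. Binding judged by shift in electrophoretic mobility relative to untreated calmodulin under the same condition (Ca2+ vs EGTA).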

Experiment [3] concerns the target Calmodulin (Spinacia oleracea) (UniProt P04353). Briefly: Binding affinity to spinach calmodulin at 0.033 ug/mL after 1.5 hrs by electrophoretic mobility assay presence of EGTA. In outline: as §2
The target is the same in experiment [4]. Briefly: Binding affinity to spinach calmodulin at 0.033 ug/mL after 1.5 hrs by electrophoretic mobility assay in presence of calcium chloride. In outline:
as §2

Experiment [5] deals with Amaranthus hypochondriacus. Briefly: Phytotoxicity against Amaranthus hypochondriacus assessed as inhibition of radicle elongation. It counts as functional, organism-based. The gist of the method: as §1

For the compound `COc1cc(OC)c2c(O)c3c(=O)c(C)c(C)oc3cc2c1`, the result (at Calmodulin (Bos taurus) [1]; in experiment [3]; in experiment [4]) was Active. The IC50 (usually the point on the concentration scale where inhibition reaches its midpoint) was determined as 170 µM with Echinochloa crus-galli and 80 µM in experiment [5]. The outcome at Calmodulin (Bos taurus) [2] was inactive.
For `COC(=O)c1ccc(O)cc1` [METHYLPARABEN], the result (on Calmodulin (Bos taurus) [1]; in experiment [3]; in experiment [4]) was Active. The figures for the IC50 (in the experiment on Echinochloa crus-galli; in experiment [5]) were 630 µM and 23 µM, respectively. Further, the outcome at Calmodulin (Bos taurus) [2] was inactive.
`COc1cc(OC)c2c(O)c3c(c(OC)c2c1)O[C@@H](C)CC3=O`: the result (at Calmodulin (Bos taurus) [1]; in experiment [3]; in experiment [4]) was Active. The figures for the IC50 (in the experiment on Echinochloa crus-galli; in experiment [5]) were 40 µM and 13 µM, respectively. The result at Calmodulin (Bos taurus) [2] was inactive.
In the case of `O=C(O)COc1ccc(Cl)cc1Cl` [2,4-DICHLOROPHENOXYACETIC ACID], the IC50 is 880 µM in the experiment on Echinochloa crus-galli and 180 µM in experiment [5].
On to `COc1cc(OC)c2c(O)c3c(=O)cc(C)oc3cc2c1` [RUBROFUSARIN B], for which the result (at Calmodulin (Bos taurus) [1]; in experiment [3]; in experiment [4]) was Active. Moreover, the results for the IC50 (in the experiment on Echinochloa crus-galli; in experiment [5]) were 87 µM and 13 µM, respectively. For the same compound, the outcome on Calmodulin (Bos taurus) [2] was inactive.
`COc1cc(OC)c2c(O)c3c(cc2c1)O[C@@H](C)[C@H](C)C3=O`: the result (on Calmodulin (Bos taurus) [1]; in experiment [3]; in experiment [4]) was Active. Moreover, the IC50 came to 120 µM in the experiment on Echinochloa crus-galli and 100 µM in experiment [5]. The outcome on Calmodulin (Bos taurus) [2] was inactive.
As to `Cc1cc(O)c2c(c1)C(=O)c1cc(O)cc(O)c1C2=O` [EMODIN], the outcome (at Calmodulin (Bos taurus) [1]; in experiment [3]; in experiment [4]) was Active. The IC50 with Echinochloa crus-galli was 20 µM; in experiment [5], 130 µM. Further, on Calmodulin (Bos taurus) [2], the outcome was inactive.
As to `COc1cc(OC)c2c(O)c3c(cc2c1)O[C@@H](C)CC3=O`, the outcome (on Calmodulin (Bos taurus) [1]; in experiment [3]; in experiment [4]) was Active. The IC50 is 87 µM in the experiment with Echinochloa crus-galli and 23 µM in experiment [5]. Moreover, on Calmodulin (Bos taurus) [2], the outcome was inactive.
Take `CC1=C2C(=CO[C@H](C)[C@H]2C)C(O)=C(C(=O)O)C1=O` [CITRININ]: the outcome (at Calmodulin (Bos taurus) [1]; in experiment [3]; in experiment [4]) was Active. The IC50 is 63 µM in the experiment on Echinochloa crus-galli and 55 µM in experiment [5]. The result on Calmodulin (Bos taurus) [2] was inactive.
On to `COc1cc(OC)c2c(O)c3c(c(OC)c2c1)O[C@@H](C)[C@H](C)C3=O`, for which the IC50 in the experiment with Echinochloa crus-galli is 61 µM; in experiment [5], 65 µM. For the same compound, the outcome (at Calmodulin (Bos taurus) [2]; in experiment [3]; in experiment [4]) was Active.
